Test results taken from ChEMBL document CHEMBL4190234, “Design, synthesis and anticancer activity of new monastrol analogues bearing 1,3,4-oxadiazole moiety” (Eur J Med Chem, 2017).

Columns and labels:
Format in all cases: functional
SR = assay: Growth inhibition of human SR cells at 10 uM incubated for 48 hrs by sulforhodamine B assay relative to control; details: read-out: GI
How it was run: (§1)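 NCI single-dose screen: cells grown in RPMI 1640 with 5% FBS and 2 mM L-glutamine, plated at 5,000–40,000 cells/well and preincubated 24 h at 37 °C, 5% CO2. Compounds taken from DMSO stock and tested at final 10 µM for 48 h. Cells fixed with TCA, stained with 0.4% SRB, absorbance read at 515 nm. Percentage growth calculated against untreated controls; controls held DMSO at the same dilution.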

NCI-H522 = assay: Growth inhibition of human NCI-H522 cells at 10 uM incubated for 48 hrs by sulforhodamine B assay relative to control; details: NCI-H522, 48 h, read-out: GI
How it was run: (§2)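 Single-dose screen at 10 μM final: cells in RPMI 1640, 5% FBS, 2 mM L-glutamine, plated 5,000–40,000/well, preincubated 24 h at 37°C, 5% CO2; drug 48 h; adherent cells fixed with 10% TCA, suspension cells with 16% TCA; SRB stain, absorbance 515 nm; percentage growth versus untreated control, with time-zero plates.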

MOLT-4 = assay: Growth inhibition of human MOLT4 cells at 10 uM incubated for 48 hrs by sulforhodamine B assay relative to control; details: MOLT-4, 48 h, read-out: GI; how it was run: as §2
IGROV-1 = assay: Growth inhibition of human IGROV1 cells at 10 uM incubated for 48 hrs by sulforhodamine B assay relative to control; details: IGROV-1, 48 h, read-out: GI; how it was run: as §2
CAKI-1 = assay: Growth inhibition of human Caki1 cells at 10 uM incubated for 48 hrs by sulforhodamine B assay relative to control; details: CAKI-1, 48 h, read-out: GI; how it was run: as §2
A549 = assay: Growth inhibition of human A549/ATCC cells at 10 uM incubated for 48 hrs by sulforhodamine B assay relative to control; details: A549, 48 h, read-out: GI; how it was run: as §2
LOX IMVI = assay: Growth inhibition of human LOXIMVI cells at 10 uM incubated for 48 hrs by sulforhodamine B assay relative to control; details: read-out: GI; how it was run: as §2
RPMI-8226 = assay: Growth inhibition of human RPMI8226 cells at 10 uM incubated for 48 hrs by sulforhodamine B assay relative to control; details: RPMI-8226, 48 h, read-out: GI; how it was run: as §2
DU-145 = assay: Growth inhibition of human DU145 cells at 10 uM incubated for 48 hrs by sulforhodamine B assay relative to control; details: DU-145, 48 h, read-out: GI; how it was run: as §2
UACC-257 = assay: Growth inhibition of human UACC257 cells at 10 uM incubated for 48 hrs by sulforhodamine B assay relative to control; details: UACC-257, 48 h, read-out: GI; how it was run: as §1
NCI/ADR-RES = assay: Growth inhibition of human NCI/ADR-RES cells at 10 uM incubated for 48 hrs by sulforhodamine B assay relative to control; details: read-out: GI; how it was run: as §2
UO-31 = assay: Growth inhibition of human UO31 cells at 10 uM incubated for 48 hrs by sulforhodamine B assay relative to control; details: UO-31, 48 h, read-out: GI; how it was run: as §1
HT-29 = assay: Growth inhibition of human HT-29 cells at 10 uM incubated for 48 hrs by sulforhodamine B assay relative to control; details: HT-29, 48 h, read-out: GI; how it was run: as §2
HCT-116 = assay: Growth inhibition of human HCT116 cells at 10 uM incubated for 48 hrs by sulforhodamine B assay relative to control; details: HCT-116, 48 h, read-out: GI; how it was run: as §2
HL-60(TB) = assay: Growth inhibition of human HL-60(TB) cells at 10 uM incubated for 48 hrs by sulforhodamine B assay relative to control; details: HL-60, 48 h, read-out: GI
How it was run: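 Single dose of 10 µM in the NCI ~60-line panel. Cells grown in RPMI 1640 with 5% FBS and 2 mM L-glutamine, plated and pre-incubated 24 h, then exposed 48 h at 37°C under 5% CO2. Suspension cells fixed with TCA (16% final) and stained with sulforhodamine B, A515 read. Reported as percent growth versus untreated control and as GI%.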

786-0 = assay: Growth inhibition of human 786-0 cells at 10 uM incubated for 48 hrs by sulforhodamine B assay relative to control; details: 786-0, 48 h, read-out: GI; how it was run: as §2
TK-10 = assay: Growth inhibition of human TK10 cells at 10 uM incubated for 48 hrs by sulforhodamine B assay relative to control; details: TK-10, 48 h, read-out: GI; how it was run: as §1
SNB-19 = assay: Growth inhibition of human SNB19 cells at 10 uM incubated for 48 hrs by sulforhodamine B assay relative to control; details: SNB-19, 48 h, read-out: GI; how it was run: as §1
ACHN = assay: Growth inhibition of human ACHN cells at 10 uM incubated for 48 hrs by sulforhodamine B assay relative to control; details: read-out: GI; how it was run: as §2
SK-MEL-2 = assay: Growth inhibition of human SK-MEL-2 cells at 10 uM incubated for 48 hrs by sulforhodamine B assay relative to control; details: SK-MEL-2, 48 h, read-out: GI; how it was run: as §1
SNB-75 = assay: Growth inhibition of human SNB75 cells at 10 uM incubated for 48 hrs by sulforhodamine B assay relative to control; details: SNB-75, 48 h, read-out: GI; how it was run: as §1
MDA-MB-468 = assay: Growth inhibition of human MDA-MB-468 cells at 10 uM incubated for 48 hrs by sulforhodamine B assay relative to control; details: MDA-MB-468, 48 h, read-out: GI; how it was run: as §2
CCRF-CEM = assay: Growth inhibition of human CCRF-CEM cells at 10 uM incubated for 48 hrs by sulforhodamine B assay relative to control; details: read-out: GI; how it was run: as §2
OVCAR-8 = assay: Growth inhibition of human OVCAR8 cells at 10 uM incubated for 48 hrs by sulforhodamine B assay relative to control; details: OVCAR-8, 48 h, read-out: GI; how it was run: as §2
Hs-578T = assay: Growth inhibition of human Hs 578T cells at 10 uM incubated for 48 hrs by sulforhodamine B assay relative to control; details: read-out: GI; how it was run: as §2
MDA-MB-435 = assay: Growth inhibition of human MDA-MB-435 cells at 10 uM incubated for 48 hrs by sulforhodamine B assay relative to control; details: MDA-MB-435, 48 h, read-out: GI; how it was run: as §2
SF-539 = assay: Growth inhibition of human SF539 cells at 10 uM incubated for 48 hrs by sulforhodamine B assay relative to control; details: SF-539, 48 h, read-out: GI; how it was run: as §1
HCT-15 = assay: Growth inhibition of human HCT15 cells at 10 uM incubated for 48 hrs by sulforhodamine B assay relative to control; details: HCT-15, 48 h, read-out: GI; how it was run: as §2

Structure (SMILES) | inhibition of growth at 10 µM (SR) | inhibition of growth at 10 µM (NCI-H522) | inhibition of growth at 10 µM (MOLT-4) | inhibition of growth at 10 µM (IGROV-1) | inhibition of growth at 10 µM (CAKI-1) | inhibition of growth at 10 µM (A549) | inhibition of growth at 10 µM (LOX IMVI) | inhibition of growth at 10 µM (RPMI-8226) | inhibition of growth at 10 µM (DU-145) | inhibition of growth at 10 µM (UACC-257) | inhibition of growth at 10 µM (NCI/ADR-RES) | inhibition of growth at 10 µM (UO-31) | inhibition of growth at 10 µM (HT-29) | inhibition of growth at 10 µM (HCT-116) | inhibition of growth at 10 µM (HL-60(TB)) | inhibition of growth at 10 µM (786-0) | inhibition of growth at 10 µM (TK-10) | inhibition of growth at 10 µM (SNB-19) | inhibition of growth at 10 µM (ACHN) | inhibition of growth at 10 µM (SK-MEL-2) | further results
CCOC(=O)C1=C(C)NC(SCc2nnc(-c3ccc(Cl)cc3)o2)=NC1c1ccc(OC)cc1 (stereo unspecified) | 18.1% | < 10% | < 10% | 17.8% | 17.8% | 11.5% | < 10% | 18.3% | < 10% | < 10% | < 10% | 20.3% | < 10% | < 10% | < 10% | 18.8% | < 10% | 12.5% | < 10% | < 10% | inhibition of growth at 10 µM (SNB-75): 18.9%; inhibition of growth at 10 µM (MDA-MB-468): < 10%; inhibition of growth at 10 µM (CCRF-CEM): 12.9%; inhibition of growth at 10 µM (OVCAR-8): < 10%; inhibition of growth at 10 µM (Hs-578T): < 10%; inhibition of growth at 10 µM (MDA-MB-435): < 10%; inhibition of growth at 10 µM (SF-539): < 10%; inhibition of growth at 10 µM (HCT-15): < 10%
CCOC(=O)C1=C(C)NC(SCc2nnc(-c3ccc(Cl)cc3)o2)=NC1c1ccc(F)cc1 (stereo unspecified) | 16.7% | 17.5% | 20.4% | 17.1% | 17.5% | 11.7% | < 10% | 25.8% | < 10% | < 10% | < 10% | 22.2% | 10.3% | 21.7% | 23.5% | 10.7% | 13.9% | 11.6% | < 10% | < 10% | inhibition of growth at 10 µM (SNB-75): < 10%; inhibition of growth at 10 µM (MDA-MB-468): 17.1%; inhibition of growth at 10 µM (CCRF-CEM): 16.9%; inhibition of growth at 10 µM (OVCAR-8): 11.7%; inhibition of growth at 10 µM (Hs-578T): < 10%; inhibition of growth at 10 µM (MDA-MB-435): < 10%; inhibition of growth at 10 µM (SF-539): < 10%; inhibition of growth at 10 µM (HCT-15): 15.8%
